For 6 compounds, Ki and EC50 results are on record in ChEMBL document CHEMBL1138440, “Phosphorous acid analogs of novel P2-P4 macrocycles as inhibitors of HCV-NS3 protease” (Bioorg Med Chem Lett, 2009).

The test system of experiment [1] is Hepatitis C virus. The experiment is described as follows: Inhibition of HCV genotype 1b NS3/4A protease. Further details: species or system Hepatitis C virus subtype 1b. The procedure, abridged: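 Full-length HCV NS3/4A protease; inhibition reported as Ki. Mean of at least three independent experiments.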
Experiment [2] concerns Hepatitis C virus. The experiment is described as follows: Antiviral activity against HCV infected in human HuH7 cells by subgenomic replication assay in presence of 10% fetal calf serum. The experiment is classed as functional, organism-based, Hepacivirus hominis. The following applies: Huh-7. The procedure, abridged: (§1)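 HCV replicon replication assay in Huh-7 cells; EC50 is the concentration giving 50% inhibition of replication. Run with 10% fetal calf serum (low serum) or 50% normal human serum (to gauge protein binding). Mean of at least three independent experiments.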

Experiment [3] relates to Hepatitis C virus. The experiment is described as follows: Antiviral activity against HCV infected in human HuH7 cells by subgenomic replication assay in presence of 50% normal human serum. The format is functional, organism-based, Hepacivirus hominis, Huh-7. The method in brief:
as §1

Each structure is given as a SMILES string.

In general, Ki refers to a measure of affinity in units of concentration, obtained from inhibition or displacement. By EC50 is commonly meant the midpoint of the concentration-response curve.

Regarding `C=C[C@H]1C[C@]1(NC(=O)[C@@H]1C[C@@H]2CN1C(=O)[C@H](C(C)(C)C)NC(=O)OCC(C)(C)CCCCc1cccc3c1CN(C3)C(=O)O2)C(=O)O`, the Ki in the experiment with Hepatitis C virus [1] was determined as 2800 nM.

For the compound `C=CC1CC1(NC(=O)[C@@H]1C[C@@H]2CN1C(=O)[C@H](C(C)(C)C)NC(=O)OCC(C)(C)CCCCc1cccc3c1CN(C3)C(=O)O2)P(=O)(O)O` (mixture of isomers), in the experiment on Hepatitis C virus [1], the Ki is 16 nM.

Regarding `C=CC1CC1(NC(=O)[C@@H]1C[C@@H]2CN1C(=O)[C@H](C(C)(C)C)NC(=O)OCC(C)(C)CCCCc1cccc3c1CN(C3)C(=O)O2)P(=O)(O)OCC` (mixture of isomers), the affinity in the experiment with Hepatitis C virus [1] corresponds to a Ki of 70 nM. The EC50 in the experiment on Hepatitis C virus [2] is 660 nM; in the experiment with Hepatitis C virus [3] (Hepatitis C virus, Huh-7), 2400 nM.

In the experiment on Hepatitis C virus [1], `C=CC1CC1(NC(=O)[C@@H]1C[C@@H]2CN1C(=O)[C@H](C(C)(C)C)NC(=O)OCC(C)(C)CCCCc1cccc3c1CN(C3)C(=O)O2)P(C)(=O)O` (mixture of isomers) displayed a Ki of 2 nM. Moreover, the EC50 with Hepatitis C virus [2] turned out to be 500 nM; with Hepatitis C virus [3] (Hepatitis C virus, Huh-7), 250 nM.

Regarding `C=CC1CC1(NC(=O)[C@@H]1C[C@@H]2CN1C(=O)[C@H](C(C)(C)C)NC(=O)OCC(C)(C)CCCCc1cccc3c1CN(C3)C(=O)O2)P(=O)(OCC)OCC` (single isomer, unassigned), the EC50 in the experiment with Hepatitis C virus [2] worked out at 20000 nM; with Hepatitis C virus [3] (Hepatitis C virus, Huh-7), 15000 nM.

With `C=CC1CC1(NC(=O)[C@@H]1C[C@@H]2CN1C(=O)[C@H](C(C)(C)C)NC(=O)OCC(C)(C)CCCCc1cccc3c1CN(C3)C(=O)O2)P(=O)(OCC)OCC` (stereo in doubt), the Ki with Hepatitis C virus [1] was determined as 2900 nM. Also, the EC50 in the experiment with Hepatitis C virus [3] (huh-7) turned out to be 20000 nM.
